According to ChEMBL document CHEMBL1145833, “Studies on the synthesis and biological properties of non-carrier-added [(125)I and (131)I]-labeled arylalkylidenebisphosphonates: potent bone-seekers for diagnosis and therapy of malignant osseous lesions” (J Med Chem, 2003):

Columns and labels:
Settings in all cases: in vivo
[1] = species: Mus musculus; experiment: Distribution of compound in liver tissue of mice after 5 hr injection time was determined; format: ADME, organism-based
Outline: (§1)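 Healthy athymic nude mice (balb/c nu/nu, 20–25 g, both sexes) received 50–400 KBq radioiodinated bisphosphonate in 100 µL phosphate buffer pH 6–7 by tail-vein injection. Three animals were sacrificed per time point. Tissues were excised, weighed and gamma-counted. Values are % injected dose per gram tissue, mean ± 1 SD, n = 3.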

[2] = species: Mus musculus; experiment: Distribution of compound in lungs tissue of mice after 0.5 h injection time was determined; format: ADME, organism-based, Lung; outline: as §1
[3] = species: Mus musculus; experiment: Distribution of compound in lungs tissue of mice after 2 hr injection time was determined; format: ADME, organism-based, Lung; outline: as §1
[4] = species: Mus musculus; experiment: Distribution of compound in lungs tissue of mice after 24 hr injection time was determined; format: ADME, organism-based, Lung; outline: as §1
[5] = species: Mus musculus; experiment: Distribution of compound in lungs tissue of mice after 5 hr injection time was determined; format: ADME, organism-based, Lung; outline: as §1
[6] = species: Mus musculus; experiment: Distribution of compound in skull tissue of mice after 0.5 hr injection time was determined; format: ADME, organism-based; outline: as §1
[7] = species: Mus musculus; experiment: Distribution of compound in skull tissue of mice after 2 hr injection time was determined; format: ADME, organism-based; outline: as §1
[8] = species: Mus musculus; experiment: Distribution of compound in skull tissue of mice after 24 hr injection time was determined; format: ADME, organism-based; outline: as §1
[9] = species: Mus musculus; experiment: Distribution of compound in skull tissue of mice after 5 h injection time was determined; format: ADME, organism-based; outline: as §1
[10] = species: Mus musculus; experiment: Distribution of compound in spleen tissue of mice after 0.5 hr injection time was determined; format: ADME, organism-based; outline: as §1
[11] = species: Mus musculus; experiment: Distribution of compound in kidneys tissue of mice after 0.5 hr injection time was determined; format: ADME, organism-based, Kidney; outline: as §1
[12] = species: Mus musculus; experiment: Distribution of compound in kidneys tissue of mice after 2 hr injection time was determined; format: ADME, organism-based, Kidney; outline: as §1
[13] = species: Mus musculus; experiment: Distribution of compound in kidneys tissue of mice after 24 hr injection time was determined; format: ADME, organism-based, Kidney; outline: as §1
[14] = species: Mus musculus; experiment: Distribution of compound in kidneys tissue of mice after 5 hr injection time was determined; format: ADME, organism-based, Kidney; outline: as §1
[15] = species: Mus musculus; experiment: Distribution of compound in liver tissue of mice after 0.5 hr injection time was determined; format: ADME, organism-based; outline: as §1
[16] = species: Mus musculus; experiment: Distribution of compound in liver tissue of mice after 24 hr injection time was determined; format: ADME, organism-based; outline: as §1
[17] = species: Mus musculus; experiment: Distribution of compound in heart tissue of mice after 2 hr injection time was determined; format: ADME, organism-based; outline: as §1
[18] = species: Mus musculus; experiment: Distribution of compound in heart tissue of mice after 24 hr injection time was determined; format: ADME, organism-based; outline: as §1
[19] = species: Mus musculus; experiment: Distribution of compound in heart tissue of mice after 5 hr injection time was determined; format: ADME, organism-based; outline: as §1
[20] = species: Mus musculus; experiment: Distribution of compound in intestine tissue of mice after 0.5 hr injection time was determined; format: ADME, organism-based; outline: as §1
[21] = species: Mus musculus; experiment: Distribution of compound in intestine tissue of mice after 2 hr injection time was determined; format: ADME, organism-based; outline: as §1
[22] = species: Mus musculus; experiment: Distribution of compound in intestine tissue of mice after 24 hr injection time was determined; format: ADME, organism-based; outline: as §1
[23] = species: Mus musculus; experiment: Distribution of compound in intestine tissue of mice after 5 hr injection time was determined; format: ADME, organism-based; outline: as §1
[24] = species: Mus musculus; experiment: Distribution of compound in spleen tissue of mice after 2 hr injection time was determined; format: ADME, organism-based; outline: as §1
[25] = species: Mus musculus; experiment: Distribution of compound in spleen tissue of mice after 24 hr injection time was determined; format: ADME, organism-based; outline: as §1
[26] = species: Mus musculus; experiment: Distribution of compound in spleen tissue of mice after 5 h injection time was determined; format: ADME, organism-based; outline: as §1
[27] = species: Mus musculus; experiment: Distribution of compound in stomach tissue of mice after 0.5 hr injection time was determined; format: ADME, organism-based; outline: as §1
[28] = species: Mus musculus; experiment: Distribution of compound in stomach tissue of mice after 2 hr injection time was determined; format: ADME, organism-based; outline: as §1
[29] = species: Mus musculus; experiment: Distribution of compound in stomach tissue of mice after 24 hr injection time was determined; format: ADME, organism-based; outline: as §1
[30] = species: Mus musculus; experiment: Distribution of compound in stomach tissue of mice after 5 hr injection time was determined; format: ADME, organism-based; outline: as §1
[31] = species: Mus musculus; experiment: Distribution of compound in thyroid tissue of mice after 0.5 hr injection time was determined; format: ADME, organism-based, Thyroid gland
Outline: (§2)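 Healthy athymic nude balb/c nu/nu mice (20–25 g) received 50–400 KBq radioiodinated bisphosphonate in 100 μL phosphate buffer, pH 6–7, by tail-vein injection. Three animals were sacrificed per time point. Thyroid-containing tissue was excised, weighed and gamma-counted. Values are % of injected dose, mean ± 1 SD of three mice.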

[32] = species: Mus musculus; experiment: Distribution of compound in thyroid tissue of mice after 2 hr injection time was determined; format: ADME, organism-based, Thyroid gland; outline: as §2
[33] = species: Mus musculus; experiment: Distribution of compound in thyroid tissue of mice after 24 h injection time was determined; format: ADME, organism-based, Thyroid gland; outline: as §2
[34] = species: Mus musculus; experiment: Distribution of compound in thyroid tissue of mice after 5 h injection time was determined; format: ADME, organism-based, Thyroid gland; outline: as §2
[35] = species: Mus musculus; experiment: Distribution of compound in blood tissue of mice after 0.5 hr injection time was determined; format: ADME, organism-based; outline: as §1
[36] = species: Mus musculus; experiment: Distribution of compound in blood tissue of mice after 2 hr injection time was determined; format: ADME, organism-based; outline: as §1
[37] = species: Mus musculus; experiment: Distribution of compound in blood tissue of mice after 24 hr injection time was determined; format: ADME, organism-based; outline: as §1
[38] = species: Mus musculus; experiment: Distribution of compound in blood tissue of mice after 5 h injection time was determined; format: ADME, organism-based; outline: as §1
[39] = species: Mus musculus; experiment: Distribution of compound in femur tissue of mice after 0.5 hr injection time was determined; format: ADME, organism-based; outline: as §1
[40] = species: Mus musculus; experiment: Distribution of compound in femur tissue of mice after 2 hr injection time was determined; format: ADME, organism-based; outline: as §1
[41] = species: Mus musculus; experiment: Distribution of compound in femur tissue of mice after 24 hr injection time was determined; format: ADME, organism-based; outline: as §1
[42] = species: Mus musculus; experiment: Distribution of compound in femur tissue of mice after 5 hr injection time was determined; format: ADME, organism-based; outline: as §1
[43] = species: Mus musculus; experiment: Distribution of compound in heart tissue of mice after 0.5 hr injection time was determined; format: ADME, organism-based; outline: as §1
[44] = species: Mus musculus; experiment: Distribution of compound in liver tissue of mice after 2 h injection time was determined; format: ADME, organism-based; outline: as §1
[45] = species: Rattus norvegicus; experiment: Distribution of compound in liver tissue of rats after 24 hr injection time was determined; format: ADME, organism-based
Outline: (§3)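 Healthy congenitally athymic nude rats (Han rnu/rnu Rowett, 60 g, both sexes) received 0.4 MBq radioiodinated bisphosphonate in 200 µL phosphate buffer pH 7 via tail vein. Three rats were sacrificed 24 h post-injection. Excised organs were weighed and gamma-counted. Values are % injected dose per gram tissue, mean ± 1 SD of three rats.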

[46] = species: Rattus norvegicus; experiment: Distribution of compound in lung tissue of rats after 24 hr injection time was determined; format: ADME, organism-based; outline: as §3
[47] = species: Rattus norvegicus; experiment: Distribution of compound in skull tissue of rats after 24 hr injection time was determined; format: ADME, organism-based; outline: as §3
[48] = species: Rattus norvegicus; experiment: Distribution of compound in heart tissue of rats after 24 hr injection time was determined; format: ADME, organism-based; outline: as §3
[49] = species: Rattus norvegicus; experiment: Distribution of compound in intestine tissue of rats after 24 hr injection time was determined; format: ADME, organism-based; outline: as §3
[50] = species: Rattus norvegicus; experiment: Distribution of compound in kidney tissue of rats after 24 hr injection time was determined; format: ADME, organism-based; outline: as §3
[51] = species: Rattus norvegicus; experiment: Distribution of compound in spleen tissue of rats after 24 hr injection time was determined; format: ADME, organism-based; outline: as §3
[52] = species: Rattus norvegicus; experiment: Distribution of compound in stomach tissue of rats after 24 hr injection time was determined; format: ADME, organism-based; outline: as §3
[53] = species: Rattus norvegicus; experiment: Distribution of compound in thyroid tissue of rats after 24 hr injection time was determined; format: ADME, organism-based, Thyroid gland
Outline: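 Healthy congenitally athymic nude rats (Han rnu/rnu Rowett, 60 g) received 0.4 MBq radioiodinated bisphosphonate in 200 μL phosphate buffer, pH 7, by tail-vein injection. Three rats were sacrificed 24 h after injection. Thyroid-containing tissue was excised, weighed and gamma-counted. Values are % of injected dose, mean ± 1 SD of three rats.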

[54] = species: Rattus norvegicus; experiment: Distribution of compound in blood tissue of rats after 24 hr injection time was determined; format: ADME, organism-based; outline: as §3
[55] = species: Rattus norvegicus; experiment: Distribution of compound in femur tissue of rats after 24 h injection time was determined; format: ADME, organism-based; outline: as §3

O=P(O)(O)C(Cc1cccc(I)c1)P(=O)(O)O
Injected [1]: 0.94%
Injected [2]: 1%
Injected [3]: 0.35%
Injected [4]: 0.06%
Injected [5]: 0.1%
Injected [6]: 10.28%
Injected [7]: 7.64%
Injected [8]: 7.13%
Injected [9]: 6.16%
Injected [10]: 0.35%
Injected [11]: 8.23%
Injected [12]: 3.68%
Injected [13]: 1.06%
Injected [14]: 2.26%
Injected [15]: 2.98%
Injected [16]: 0.23%
Injected [17]: 0.26%
Injected [18]: 0.04%
Injected [19]: 0.07%
Injected [20]: 0.37%
Injected [21]: 0.28%
Injected [22]: 0.28%
Injected [23]: 0.24%
Injected [24]: 0.26%
Injected [25]: 0.1%
Injected [26]: 0.12%
Injected [27]: 1.14%
Injected [28]: 1.12%
Injected [29]: 0.05%
Injected [30]: 0.23%
Injected [31]: 0.21%
Injected [32]: 0.14%
Injected [33]: 0.02%
Injected [34]: 0.06%
Injected [35]: 2.22%
Injected [36]: 0.31%
Injected [37]: 0.03%
Injected [38]: 0.11%
Injected [39]: 18.8%
Injected [40]: 21.16%
Injected [41]: 15.25%
Injected [42]: 10%
Injected [43]: 0.9%
Injected [44]: 2.14%

O=P(O)(O)C(O)(Cc1cccc(I)c1)P(=O)(O)O
Injected [1]: 2.51%
Injected [45]: 0.18%
Injected [46]: 0.05%
Injected [2]: 5.41%
Injected [3]: 1.2%
Injected [4]: 0.54%
Injected [5]: 0.61%
Injected [6]: 24.61%
Injected [7]: 26.49%
Injected [8]: 21.34%
Injected [9]: 19.14%
Injected [47]: 5.84%
Injected [10]: 2.02%
Injected [11]: 18.64%
Injected [12]: 13.3%
Injected [13]: 5.16%
Injected [14]: 7.17%
Injected [15]: 3.88%
Injected [16]: 2.27%
Injected [17]: 0.82%
Injected [18]: 0.18%
Injected [19]: 0.4%
Injected [48]: 0.04%
Injected [20]: 1.07%
Injected [21]: 1%
Injected [22]: 0.16%
Injected [23]: 0.45%
Injected [49]: 0.03%
Injected [50]: 0.36%
Injected [24]: 0.77%
Injected [25]: 0.49%
Injected [26]: 0.47%
Injected [51]: 0.09%
Injected [27]: 3.22%
Injected [28]: 1.79%
Injected [29]: 0.13%
Injected [30]: 0.38%
Injected [52]: 0.05%
Injected [31]: 0.51%
Injected [32]: 0.19%
Injected [33]: 0.06%
Injected [34]: 0.49%
Injected [53]: 0.02%
Injected [35]: 15.92%
Injected [36]: 1.36%
Injected [37]: 0.09%
Injected [38]: 0.82%
Injected [54]: 0.01%
Injected [39]: 45.03%
Injected [40]: 45.54%
Injected [41]: 37.79%
Injected [42]: 30.3%
Injected [55]: 16.44%
Injected [43]: 3.35%
Injected [44]: 3.36%
